# Results reported in ChEMBL document CHEMBL1255434, “Heat stress cognate 70 host protein as a potential drug target against drug resistance in hepatitis B virus” (Antimicrob Agents Chemother, 2010).
# Calls of active or inactive are those of the source. The calls are words filed in the database; no cut-off is given here.
# What was measured:
# [1] = Decrease in HscA70-mRNA expression in Hepatitis B virus infected in human HepG2(2.2.15) cells at 5.9 uM after 24-36 hrs by RT-PCR analysis; type: functional, cell-based
# [2] = test system: Hepatitis B virus; assay: Antiviral activity against Hepatitis B virus infected in human HepG2(2.2.15) cells assessed as decrease in intracellular viral DNA level at 5.9 uM after 72 hrs by RT-PCR analysis; type: functional, organism-based
# In short: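 HepG2.2.15 cells were treated at 5.9, 23.6, 94.5 and 378 μM and 1.51 mM for 72 h. Intracellular HBV DNA was measured by real-time PCR, with Hsc70 mRNA by RT-PCR in parallel. Amounts were expressed relative to untreated cells, set as 1. Dot blot was used as confirmation. Means and SD.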
# [3] = test system: HepG2 2.2.15; assay: Reduction in Hsc70 mRNA half-life in Hepatitis B virus infected in human HepG2(2.2.15) cells at 1.51 mM after 24 hrs by RT-PCR analysis; type: functional; settings: HepG2 2.2.15, 24 h
# In short: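 HepG2.2.15 cells treated or not with 0.4 mg/ml (1.51 mM) for 24 h, then actinomycin D 5 μg/ml added to block transcription. RNA harvested at intervals; Hsc70 mRNA by real-time RT-PCR, normalized to GAPDH. Percent remaining plotted against time to estimate T1/2. Repeated twice.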
# [4] = test system: Hepatitis B virus; assay: Antiviral activity against lamivudine-resistant Hepatitis B virus infected in human Huh-7 cells assessed as suppression of viral replication at 1.51 mM after 24 hrs by RT-PCR analysis; type: functional; settings: Huh-7, 24 h
# In short: (§1)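 Huh-7 cells (10^5/well) were plated and incubated overnight. They were then transfected for 24 h with pcDNA3.1 carrying one HBV strain: Lamr (rtL180M+rtM204V), Advr (rtA181V+rtN236T) or Etvr (rtL180M+rtM204V+rtS202G). Medium was replaced with fresh medium containing 0.4 mg/ml (1.51 mM) for 24 h. Intracellular HBV DNA replicative intermediates were quantified by real-time PCR against untreated controls. Performed twice.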
# [5] = test system: HepG2; assay: Decrease in Hsc70- mRNA expression in human liver HepG2 cells at 0.23 to 0.94 mM after 24 hrs by RT-PCR analysis; type: functional, cell-based
# In short: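 Hsc70 mRNA by one-step SYBR Green qRT-PCR after 24 h treatment at 0.0625 or 0.25 mg/ml (0.23 and 0.94 mM), relative to untreated cells. More than 5 experiments; means and SD.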
# [6] = Cytotoxicity against human HepG2(2.2.15) cells assessed as cell growth at 1.51 mM after 36 hrs; type: cell-based; settings: hepg2 2.2.15, 36 h, 1510 µM
# In short: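 HepG2.2.15 cell growth followed during 36 h exposure to 0.4 mg/ml (1.51 mM), compared with untreated cells; experiment repeated twice.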
# [7] = Decrease in Hsc70- mRNA expression in Hepatitis B virus infected in human HepG2(2.2.15) cells at 1.51 mM by RT-PCR analysis; type: functional, cell-based; settings: TDE = time-dependent effect
# [8] = Decrease in Hsc70-protein expression in Hepatitis B virus infected in human HepG2(2.2.15) cells at 1.51 mM after 24 hrs by Western blot analysis; type: functional, cell-based
# In short: (§2)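 HepG2.2.15 cells treated 24 h at 0.4 mg/ml (1.51 mM). Western blot: RIPA lysates with PMSF and protease inhibitors, SDS-PAGE, PVDF, 5% milk/TBST block 1 h at 37°C, mouse anti-Hsc70 monoclonal, HRP secondary, ECL. Flow cytometry: rabbit anti-Hsc70 with Cy5-labelled anti-rabbit secondary. Five experiments per assay.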
# [9] = Decrease in Hsc70-protein expression in Hepatitis B virus infected in human HepG2(2.2.15) cells at 1.51 mM after 24 hrs by flow-cytometric assay; type: functional, cell-based; in short: as §2
# [10] = Decrease in Hsc70- mRNA expression in Hepatitis B virus infected in human HepG2(2.2.15) cells at 1.51 mM after 72 hrs by RT-PCR analysis; type: functional, cell-based
# In short: (§3)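 Dose-response in HepG2.2.15 cells: 5.9, 23.6, 94.5 and 378 μM and 1.51 mM for 72 h. Hsc70 mRNA by qRT-PCR and intracellular HBV DNA by real-time PCR, each expressed relative to untreated cells (=1). HBV DNA also checked by dot blot. EC50 from this curve.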
# [11] = test system: Hepatitis B virus; assay: Antiviral activity against Hepatitis B virus infected in human HepG2(2.2.15) cells assessed as decrease in intracellular viral DNA level at 1.51 mM after 36 hrs by RT-PCR analysis; type: functional; settings: HepG2 2.2.15, 36 h
# In short: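 HepG2.2.15 cells (HBV full-genome transfected HepG2) in MEM with 10% FBS, exposed to 0.4 mg/ml (1.51 mM) for 36 h. Intracellular DNA (genomic plus HBV) isolated and HBV DNA quantified by SYBR Green real-time PCR. Values were normalised to the untreated-cell mean, set as 1.0. Run 3 times; means and SD.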
# [12] = test system: Hepatitis B virus; assay: Antiviral activity against Hepatitis B virus infected in human HepG2(2.2.15) cells assessed as decrease in supernatant viral DNA level at 1.51 mM after 36 hrs by RT-PCR analysis; type: functional; design: scale not given: the % may be the effect or the level left
# [13] = Decrease in Luc mRNA expression in human sHepG2(2.2.15) cells expressing pLuc-3'UTR […] by RT-PCR analysis; type: functional, cell-based; design: scale not given: the % may be the effect or the level left; settings: HepG2 2.2.15
# [14] = Decrease in Luc mRNA expression in human sHepG2(2.2.15) cells expressing pLuc-5'UTR after 24 hrs by RT-PCR analysis; type: functional, cell-based; settings: HepG2 2.2.15
# In short: (§4)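 HepG2.2.15 cells transfected 24 h with luciferase reporter pLuc (pcDNA3.0 backbone), pLuc-3′UTR or pLuc-5′UTR (Hsc70 UTR chimeras). Cells split into two dishes, incubated overnight, then given drug or dilution buffer. Total RNA taken 12 h later; Luc mRNA by real-time RT-PCR. Three experiments; means and SD.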
# [15] = Decrease in wild type Luc mRNA expression in human HepG2(2.2.15) cells after 24 hrs by RT-PCR analysis; type: functional, cell-based; in short: as §4
# [16] = Decrease in HscA4-mRNA expression in Hepatitis B virus infected in human HepG2(2.2.15) cells at 1.51 mM after 24 hrs by RT-PCR analysis; type: functional, cell-based
# In short: (§5)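 HepG2.2.15 cells at 0.4 mg/ml (1.51 mM). HspA4 and Hsp90 mRNA measured as host reference genes by one-step SYBR Green qRT-PCR, alongside Hsc70 mRNA and HBV DNA.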
# [17] = Decrease in HscA90-mRNA expression in Hepatitis B virus infected in human HepG2(2.2.15) cells at 1.51 mM after 24 hrs by RT-PCR analysis; type: functional, cell-based; in short: as §5
# [18] = test system: Hepatitis B virus; assay: Antiviral activity against Hepatitis B virus infected in human HepG2(2.2.15) cells assessed as decrease in intracellular viral DNA level at 113 uM after 72 hrs by RT-PCR analysis; type: functional, organism-based
# In short: (§6)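 HepG2.2.15 cells (HBV genome-transfected, MEM + 10% FBS) treated 72 h with drug alone or in two-drug combination. Entecavir 0.6 μg/ml (2.16 μM), adefovir 3 μg/ml (5.9 μM), lamivudine 3 μg/ml (13 μM), oxymatrine 30 μg/ml (113 μM). Intracellular HBV DNA by SYBR Green real-time PCR, relative to untreated. Experiment repeated twice; means and SD, Student's t test.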
# [19] = test system: Hepatitis B virus; assay: Antiviral activity against Hepatitis B virus infected in human HepG2(2.2.15) cells assessed as decrease in intracellular viral DNA level at 113 uM after 72 hrs by RT-PCR analysis in presence of adefovir; type: functional, organism-based; in short: as §6
# [20] = test system: Hepatitis B virus; assay: Antiviral activity against Hepatitis B virus infected in human HepG2(2.2.15) cells assessed as decrease in intracellular viral DNA level at 113 uM after 72 hrs by RT-PCR analysis in presence of entecavir; type: functional, organism-based; in short: as §6
# [21] = test system: Hepatitis B virus; assay: Antiviral activity against Hepatitis B virus infected in human HepG2(2.2.15) cells assessed as reduction in viral DNA level at 23.6 uM to 1.51 mM after 72 hrs by RT-PCR analysis; type: functional; in short: as §3
# [22] = test system: Hepatitis B virus; assay: Antiviral activity against Hepatitis B virus infected in human HepG2(2.2.15) cells assessed as reduction in viral DNA level by RT-PCR analysis; type: functional, organism-based
# [23] = Cytotoxicity against human HepG2(2.2.15) cells assessed as cell killing by MTT assay; type: cell-based
# In short: (§7)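 CC50 from MTT assay in HepG2.2.15 cells. Therapeutic ratio taken as CC50 over the anti-HBV EC50 from the 72 h dose-response measuring intracellular HBV DNA by real-time PCR.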
# [24] = Therapeutic index, ratio of CC50 for human sHepG2(2.2.15) cells to IC50 for Hepatitis B virus; type: cell-based; settings: HepG2 2.2.15 cells; in short: as §7
# [25] = test system: Hepatitis B virus; assay: Antiviral activity against Hepatitis B virus infected in human HepG2(2.2.15) cells assessed as reduction in viral DNA replicative intermediates at 23.6 uM to 1.51 mM after 24 hrs by RT-PCR analysis; type: functional
# [26] = test system: Hepatitis B virus; assay: Antiviral activity against Hepatitis B virus infected in human HepG2(2.2.15) cells assessed as reduction in genomic viral DNA at 23.6 uM to 1.51 mM after 24 hrs by RT-PCR analysis; type: functional; design: scale not given: the % may be the effect or the level left
# [27] = test system: Hepatitis B virus; assay: Antiviral activity against Hepatitis B virus infected in human HepG2(2.2.15) cells assessed as reduction in viral DNA level at 1.51 mM for 12, 24 or 36 hrs by RT-PCR analysis; type: functional, organism-based
# In short: (§8)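 HepG2.2.15 cells exposed to 0.4 mg/ml (1.51 mM) for 12, 24 or 36 h. Total RNA taken for HBV mRNA by one-step SYBR Green qRT-PCR; intracellular DNA isolated for HBV DNA by real-time PCR. Each value scaled to the mean of untreated cells set as 1.0. Three experiments; means and SD.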
# [28] = test system: Hepatitis B virus; assay: Antiviral activity against Hepatitis B virus infected in human HepG2(2.2.15) cells assessed as reduction in viral mRNA level at 1.51 mM for 12, 24 or 36 hrs by RT-PCR analysis; type: functional, organism-based; in short: as §8
# [29] = test system: Hepatitis B virus; assay: Antiviral activity against adefovir-resistant Hepatitis B virus infected in human Huh-7 cells assessed as suppression of viral replication at 1.51 mM after 24 hrs by RT-PCR analysis; type: functional; settings: Huh-7, 24 h; in short: as §1
# [30] = test system: Hepatitis B virus; assay: Antiviral activity against entecavir-resistant Hepatitis B virus infected in human Huh-7 cells assessed as suppression of viral replication at 1.51 mM after 24 hrs by RT-PCR analysis; type: functional; settings: Huh-7, 24 h; in short: as §1
# [31] = Half life in human blood; type: ADME, tissue-based
# [32] = test system: Hepatitis B virus; assay: Antiviral activity against drug-resistant chronic Hepatitis B virus infected patients assessed as reduction in viral DNA at 0.4 g/day, po for 12 months; type: functional
# [33] = Cytotoxicity against human HepG2(2.2.15) cells assessed as cell survival at 113 uM continuous exposure measured after 7 months; settings: hepg2 2.2.15, 5113.5 h
# [34] = Cytotoxicity against human HepG2(2.2.15) cells assessed as cell survival at 113 uM continuous exposure measured after 2 months; settings: hepg2 2.2.15, 1461 h
# [35] = test system: Hepatitis B virus; assay: Antiviral activity against Hepatitis B virus infected in human HepG2(2.2.15) cells assessed as reduction in viral DNA level at 113 uM continuous exposure measured after 2 months by RT-PCR analysis
# [36] = test system: Hepatitis B virus; assay: Antiviral activity against Hepatitis B virus infected in human HepG2(2.2.15) cells assessed as reduction in viral DNA level at 113 uM continuous exposure measured after 7 months by RT-PCR analysis
smiles,measurement,setting,value
Nc1ncnc2c1ncn2CCOCP(=O)(O)O,Activity,[1],inactive
same,Activity,[2],Active
O=C1CCC[C@@H]2[C@H]3CCC[N+]4([O-])CCC[C@@H](CN12)[C@@H]34 (stereo partly specified) [OXYMATRINE],inhibition at 1510 µM,[3],50%
same,inhibition at 1510 µM,[4],62%
same,Activity,[5],Active
same,Activity,[6],Non-toxic
same,Activity,[7],tde
same,Activity,[8],Active
same,Activity,[9],Active
same,Activity,[10],inactive
same,inhibition at 1510 µM,[11],62%
same,Activity,[12],60%
same,Activity,[13],50%
same,Activity,[14],inactive
same,Activity,[15],inactive
same,Activity,[16],inactive
same,Activity,[17],inactive
same,Activity,[18],Active
same,Activity,[19],Active
same,Activity,[20],Active
same,inhibition (INH),[21],43%
same,EC50,[22],31 µg/mL
same,MTT,[23],3.12 mg/mL
same,selectivity ratio,[24],> 100
same,inhibition (INH),[25],75%
same,Activity,[26],54%
same,Activity,[27],Active
same,Activity,[28],inactive
same,inhibition at 1510 µM,[29],62%
same,inhibition at 1510 µM,[30],62%
same,half-life,[31],2.4 h
same,log10cfu,[32],1.5
same,Activity,[33],Non-toxic
same,Activity,[34],Non-toxic
same,Activity,[35],Active
same,Activity,[36],Active
